# Data published in the RNAGym collection of RNA variant scans (doi:10.1038/nmeth.2970).
# B1: NELF-E aptamer (parent)
# chain: CCCAACGACUGCCGAGCGAGAUUACGCUUGAGCGCCCCACUGAGGAUGCCCACGGGCGAUUGGGGCACGG
# Variants of: B1
# Experiment: HiTS-RAP
# Details: with NELF-E (Drosophila)
# How it was run: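 Kd came from weighted Hill fits to the first binding curve, with intensities normalised to sequencing intensity and averaged per sequence, keeping only fits whose variance was below 1,000,000. That curve was imaged on an Illumina GAIIx flowcell, where sequenced aptamer DNA templates with a T7 promoter and ter site had been transcribed in situ by T7 RNA polymerase and halted by GST-Tus (30 minutes, 37°C). Before each image, clusters equilibrated for 30 minutes at room temperature with NELF-E-mOrange at 0.064 to 1000 nM in HEPES binding buffer.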
row,Variant,Kd [nM]
1,A24G C25U,6.02
2,U29C C36U,6
3,U10G G34C,13.2
4,A5U G7U,6.92
5,A4G C33G,5.81
6,A4U A43G,40
7,G11U G63A,19.4
8,U22G A39U,29.7
9,C17G G26A,5.44
10,U10G U28G,6.52
11,C51U C66U,7.21
12,G16U G64A,7.51
13,C13G G48A,11
14,C12G G14U,6.28
15,A4G A21G,6
16,A5U U23A,5.58
17,C6U G16U,6.67
18,G14A G20U,5.9
19,C13G U61C,73.4
20,C6U C17U,6.39
21,C6G U29C,4.69
22,U10A A24G,5.63
23,C9G C12A,4.67
24,C6G G32A,4.6

row,Variant,Kd [nM]
1,A39G,8.97
2,A39C,20.5
3,A5G U60C,11.3
4,A8G G34A,4.84
5,C6G G7A,6.58
6,G11A A31G,10.9
7,A19G A24U,7.26
8,U10G G16U,6.08
9,U10G U60A,8.76
10,G14U C38U,9.69
11,G7A A8G,6.39
12,U22G U28A,5.81
13,C17G G18A,6.63
14,A24G G42A,56
15,A4U C50U,12.7
16,A4G A46G,37.6
17,U22G G58U,10.5
18,C6U G14A,7.01
19,U10G G26A,4.15
20,C13G G14A,6.02
21,U23C A24G,5.24
22,G14U C17U,6.1
23,U10G G55C,7.54
24,C6G U41C,64.8

row,Variant,Kd [nM]
1,U10A U23G,5.54
2,U23G C40G,5.5
3,G16U C17G,5.95
4,C13G G42A,49
5,A8U G16A,6.74
6,U23G A52G,4.37
7,G7U C37G,11.1
8,G7U G64A,8.36
9,A5G A15G,6.77
10,U47A,10.2
11,U47C,9.59
12,A19G U29C,6.11
13,G18A G26A,6.84
14,A4G U29C,6.03
15,G7A G16U,5.55
16,G11U G20U,7.02
17,G11U A67U,9.06
18,C2A,5.18
19,C6U U22G,5.57
20,A5G U41A,25
21,G16U U61C,77.5
22,A5G U61C,64.6
23,A5G U61A,37.8
24,G7U U41A,64.3

row,Variant,Kd [nM]
1,A8G G14U,7.09
2,G7U G54U,5.44
3,A4U C38U,6.95
4,A21U C25G,6.57
5,G16U A67U,10.1
6,C13G A46G,47.3
7,C68U,4.59
8,U23G C36U,8.06
9,C9G,5.17
10,U10C A19G,4.87
11,C6G A19U,5.95
12,U23G U41C,93.8
13,U10G U22G,4.87
14,A8G G56U,6.49
15,A4U U29G,5.91
16,C13U A24G,5.12
17,C9G G18A,6.15
18,G7U C27G,5.97
19,A5G G30A,5.43
20,G26A U29G,5.28
21,G64C,7.73
22,C13G G54A,13.8
23,A24G U61G,9.98
24,A8G G30U,4.7

row,Variant,Kd [nM]
1,A4G U23A,5.89
2,A4G U23G,5.42
3,G7U C25U,5.7
4,C9G U10G,5.46
5,A15G U22G,5.78
6,G18A G20U,8.6
7,C9G A24U,7.67
8,A43U A67U,37.1
9,A4G G26A,4.55
10,G20U C57U,7.84
11,U29G G45A,74.1
12,A15U A67G,4.18
13,C9G G16U,6.45
14,A5G G65U,6.76
15,G14U U41A,51.7
16,G14U U41G,6.33
17,U22G G56U,5.99
18,A5G C50U,21.6
19,A5G C50G,6.45
20,A5C G7U,7.5
21,C9G U23C,4.37
22,U10C A24G,5.38
23,A5G U29A,6.04
24,A5G A39U,34.5

row,Variant,Kd [nM]
1,U29G G56A,5.64
2,C13G U47G,6.66
3,U22G G63A,14.9
4,U10C U61C,41.4
5,A4U A52G,4.05
6,A19G,5.18
7,G11U G65U,7.6
8,A8U U22C,5.14
9,A52U G63U,42.2
10,U29G A52U,15.5
11,C6G A46U,56.8
12,C57U,5.5
13,C9U A24G,5.62
14,G42C,44.2
15,U29G G34A,7.56
16,U29G G34U,5.71
17,C6U G11A,5.43
18,G14U G65U,8.73
19,U29G U47A,11.1
20,G14A G54A,12.4
21,A21G U41G,6.21
22,A5G C38U,9.85
23,U10G C38G,7
24,A5U A43G,15.1

row,Variant,Kd [nM]
1,A4G C51G,4.36
2,G7U C9U,6.52
3,U10G A21G,5.45
4,U10G A21U,5.53
5,G14U U28G,9.45
6,C12G C36U,7.29
7,C13G G18U,6.2
8,A8G G20A,5.52
9,U10G A46G,38.8
10,A4G U61C,66.2
11,A43G A67U,23.5
12,A8G G26A,4.49
13,G7U C13A,6.82
14,G7U C13G,5.83
15,U61A,28.4
16,C13G U41C,64.2
17,A24G A52G,5.14
18,A5C G14U,6.73
19,G16A U23G,6.04
20,A8G C36U,6.33
21,G18U U22G,6.85
22,G14A A15U,5.39
23,G7U G65U,7.38
